# STAT1 act = STAT1 signaling activators, primary screen, cell-based, HTS, luciferase reporter; activation (% of control), % at 5.5 µM; actives 2.6% (n = 200,000); NIH 3T3 STAT1-luciferase reporter, IFN-gamma, luminescence; 100% = IFN-gamma alone, no compound;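 active means activation above the screen-wide mean activation plus 3 SD, cut at about 130% in these data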;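 further: raw ratio to IFN-gamma control signal so 100% means no change and 0% no light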
# STAT3 activator = IL-6 driven STAT3 reporter potentiators, primary screen, U3A cells, luciferase, luminescence, MLSCN library; IL-6 STAT3-luciferase reporter; 100% = signal with IL-6 EC80 alone; actives 0.91% (n = 190,000); activation (% of control), % at 5.6 µM;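 active means activation above the screen-wide mean of compound activation plus 3 SD, cut at about 130% in these data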;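 further: 0% = background luminescence of wells with medium and substrate only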
#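 Test system: STAT3-luciferase reporter U3A cells; Detection: reporter luminescence signal; Times: 1 h compound pre-exposure, 6 h IL-6 stimulation, 37 °C; Benchmarks: IL-6-only high control; Also added: IL-6 stimulus at 33 ng/mL final.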
# NF-kB expr up = activators of NF-kB expression in neurons, primary screen, cell-based, HTS; actives 1.6% (n = 190,000); fold change at 12.5 µM; AID 1239, 2008; human neuronal cells, NF-kB reporter expression; active compounds read high; in the data active means fold change above about 3.3
# STAT3 inh-1 = IL-6 driven STAT3 reporter inhibitors, primary screen, U3A cells, luciferase, luminescence, MLSCN library; inhibition, % at 5.5 µM; actives 0.89% (n = 190,000); IL-6 STAT3-luciferase reporter; host cell line lacks STAT1; AID 862, 2007;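 active means inhibition above the mean inhibition across all screened compounds plus 3 SD, cut at about 44% in these data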;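 further: 0% = DMSO only wells and 100% = 100 µM nifuroxazide control wells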
# STAT1 blocker = STAT1 signaling inhibitors, primary screen, cell-based, HTS, luciferase reporter; NIH 3T3 STAT1-luciferase reporter, IFN-gamma, luminescence; inhibition, % at 5.5 µM; actives 0.35% (n = 200,000); AID 920, 2007;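 active means inhibition above a set limit, the mean inhibition across all tested compounds plus 3 SD, cut at about 34% in these data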;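 further: 0% = IFN-gamma with DMSO and 100% = IFN-gamma with 300 µM nifuroxazide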
# APP 5'UTR act = activators of APP 5'UTR luciferase reporter, primary screen, SH-SY5Y cells | SH-SY5Y APP 5'UTR luciferase reporter, luminescence; zero percent = DMSO vehicle wells | activation, % at 2 µM | actives 1% (n = 190,000);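 active means activation above a set limit, based on mean plus 3 SD of controls, cut at about 140% in these data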
# STAT3 inh-2 = STAT3 reporter inhibitors, retest of hits, confirmation, U3A cells, luciferase, luminescence. IL-6 STAT3 luciferase reporter; cell line lacks STAT1. actives 45% (n = 1,200). shares compounds with STAT3 inh-1. inhibition, % at 5.7 µM;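 active means inhibition above the hit cutoff computed for the primary STAT3 screen, cut at about 44% in these data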;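 further: 0% = IL-6 plus DMSO and 100% = IL-6 plus nifuroxazide control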
# NFkB inh 2 = NF-kB reporter inhibitors in human cells, confirmation, counter-screen for STAT3 inhibitor project, cell-based, HEK293T, luciferase, TNF-alpha stimulus | shares compounds with STAT3 inh-1 | TNF-alpha induced | inhibition, % at 5.7 µM | actives 36% (n = 1,200) | AID 1308, 2008;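 active means inhibition above the mean of solvent-only control wells plus 3 SD, cutoff set per campaign, cut at about 13% in these data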;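 further: 0% = TNF-alpha with DMSO and 100% = TNF-alpha with MG high control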
# STAT1 inh STAT3c = STAT1 reporter inhibitors, IFN-gamma induced, confirmation, counter-screen for STAT3 inhibitor project, cell-based, NIH 3T3, luciferase luminescence; shares compounds with STAT3 inh-1; NIH 3T3 STAT1-luciferase reporter; inhibition, % at 5.7 µM; actives 27% (n = 1,200); AID 1317, 2008;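 active means inhibition above the mean plus 3 SD of solvent-only control wells, limit set per screening run, cut at about 16% in these data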;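 further: 0% = DMSO with IFN-gamma and 100% = nifuroxazide control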
# Starred values were filed as active, the others as inactive; . = no result given. Sampled rows, rich in hits. Any-hit rate of the full collection: about 4.9%.
SMILES,STAT1 act,STAT3 activator,NF-kB expr up,STAT3 inh-1,STAT1 blocker,APP 5'UTR act,STAT3 inh-2,NFkB inh 2,STAT1 inh STAT3c
OC1CCN(c2c3c(nc4cc(-c5cccc(F)c5)nn24)CCCC3)CC1,118,109,0.68,-4,-18,-5,.,.,.
CC(C)CCNC(=O)C(CC(C)C)N(Cc1ccc2c(c1)OCO2)C(=O)c1snc(C(N)=O)c1N (configuration not stated),98,111,0.54,-9,0,17,.,.,.
COc1ccc(/C=N/Nc2nncc3ccccc23)cc1,120,45,3.1,64*,-22,188*,71*,51*,33*
Cc1ccoc1C(=O)Nc1ccc(CC(=O)O)cc1,75,52,0.58,57*,27,-79,51*,27*,14
CCCOc1ccc(CSc2nc3ccccc3[nH]2)cc1,92,50,3.5*,59*,9,125,48*,-1,-16
CCC(=O)Nc1ccc2nc(C3CC3)n(Cc3ccccc3)c(=O)c2c1,115,114,1.7,-10,-17,1,.,.,.
CCN1C(=O)/C(=C/C=C2/CCCN2C)OC1=S,116,106,1.7,-3,-20,29,.,.,.
Cc1ccc(NC(=S)Nc2ccc(OC(F)F)c(Cl)c2)cc1F,99,90,1.1,12,1,10,.,.,.
CC1CCN(Cc2c(C(=O)O)nnn2-c2nonc2N)CC1,94,90,0.93,16,6,-10,.,.,.
CC(=O)Nc1cc(N=Cc2ccc(O)cc2O)c(Cl)cc1Cl,99,100,1.2,2,2,5,.,.,.
Cc1ccc(C(=O)C[n+]2cc(-c3ccc(C)cc3)n3c2CCCCC3)cc1,75,46,1.1,71*,28,4,60*,-1,27*
Cc1ccc(S(=O)(=O)N(C)CCCC(=O)Nc2ccncc2)cc1,82,63,0.92,50*,20,-18,38,3,13
Cc1nc(Cl)c2c(n1)NC1=C(O2)C(=O)CCC1,86,98,1.2,2,16,19,.,.,.
CN(Cc1nc(Cc2cccc(F)c2)no1)CC1CCOCC1,100,95,1.7,10,-2,7,.,.,.
O=C(O)/C=C/c1cnc2ccccc2n1,96,108,1.4,-1,4,-3,.,.,.
COc1ccc(-c2cn3nc4c(nc3n2)CCCC4)cc1,124,42,2.9,70*,-7,58,-17,-6,-10
COc1ccccc1-n1cc(C(=O)N2CCCC(CO)(Cc3ccccc3C)C2)cn1 (configuration not stated),103,98,.,8,-5,-4,.,.,.
COc1ccc(C(=O)NNC(=O)CSc2nnc(-c3cccnc3)o2)cc1,97,101,1.1,4,2,-6,.,.,.
O=C(Nc1ccc2c(c1)OCCO2)c1c(F)c(F)c(F)c(F)c1F,99,104,1,-1,-2,.,.,.,.
Fc1ccc(/C=C2\CCCC3=C2Nc2ncnn2C3c2ccc(F)cc2)cc1 (configuration not stated),96,63,0.28,45*,5,-56,32,3,19*
COc1cc(/C=N/N(C)c2ccccc2)cc(Cl)c1O,97,97,1.7,10,3,29,.,.,.
CN1CCc2nc3sc(C(=O)C45CC6CC(CC(C6)C4)C5)c(N)c3cc2C1,96,106,1,-3,5,3,.,.,.
CCCC(=O)Nc1nc(-c2ccc(OC)cc2)cs1,123,97,1.9,6,-24,-9,.,.,.
CC(=O)c1sc(NC(=O)C2COc3ccccc3O2)nc1C (configuration not stated),82,43,1.5,74*,20,132,34,-2,-43
CCOC(=O)c1sc(NC(=O)c2cc3ccccc3o2)nc1C,142*,64,2.6,47*,-48,116,2,-38,-65
SMILES,STAT1 act,STAT3 activator,NF-kB expr up,STAT3 inh-1,STAT1 blocker,APP 5'UTR act,STAT3 inh-2,NFkB inh 2,STAT1 inh STAT3c
Cc1occc1C(=O)Nc1cccc([N+](=O)[O-])c1,102,91,1.3,10,-2,10,.,.,.
Cc1ccc(-n2nnnc2SCn2nnc3ccccc3c2=O)c(C)c1,81,58,0.87,53*,21,21,53*,5,15
Cc1nc(C)c(C(=O)Nc2ccc(Oc3ccccc3)cc2)o1,81,57,0.87,55*,21,-8,28,3,-2
CC(C)COc1ccc(C(=O)Nc2ccc(SC(F)F)cc2)cc1,113,97,1.7,3,-15,74,.,.,.
COC(=O)c1sccc1N/N=C/c1cccc(OC)c1O,104,49,3.6*,60*,-4,180*,19,-9,-3
NNC(=O)c1cccc(COc2ccccc2Br)c1,80,39,2.5,71*,22,173*,61*,-10,10
COc1ccc(N(C(=O)CCl)C(C(=O)NCCc2ccccc2)c2cccs2)cc1Cl (configuration not stated),83,23,0.13,91*,19,2,104*,2,20*
CCCCN(C)C(=O)c1cc2cc3ccc(OC)cc3nc2s1,113,62,3.1,50*,-15,188*,17,-18,-106
CCOC(=O)c1sc(NC(=O)Nc2ccccc2F)nc1C,116,38,1.2,75*,-18,162*,61*,39*,-19
CC1CCc2c(sc3ncn(CC(=O)N4CCCCC4)c(=O)c23)C1 (configuration not stated),97,98,1.2,8,3,15,.,.,.

# Compound activity deposited in PubChem by several laboratories.
